DAGLB inhibitor = blocks human DAGLB lipase activity; Q8NCG7; HEK293T DAGLB membrane lysate, EnzChek fluorogenic substrate; inhibition, % at 5.17 µM; actives 0.059% (n = 340,000); in the data active means inhibition above about 34%
MPTP inh = permeability transition pore inhibition; isolated mouse mitochondria, Ca2+ swelling absorbance, 30 min; inhibition, % at 10 µM; actives 1.4% (n = 360,000); AID 602449;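 active means inhibition of 50% or more, scaled per plate between neutral and stimulator controls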
TAAR1 ag = human TAAR1 agonism; CHO RD-HGA16 TAAR1, Fluo-8 calcium fluorescence; vehicle wells 0%, saturating PEA agonist 100%; activation, % at 3 µM; actives 0.99% (n = 360,000);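 active means activation above the mean activation of all test compounds in the run plus 3 SD, cut at about 38% in these data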
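Assay system – CHO-derived RD-HGA16 cells with stable Gα16 and human TAAR1 · Compound dosing – one-point dosing at 3 µM (nominal) · Incubation – 17-24 h seeding, 75 min 37 °C dye, 30 min RT · Measured by – kinetic Fluo-8 calcium fluorescence · Control set – DMSO vehicle as 0%, PEA at EC100 as 100% · Repeats – single well for each compound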
GPR7 antagonist = blocks human GPR7 receptor signaling. GPR7-expressing cells, fluorescence antagonist assay. inhibition, % at 4.4 µM. actives 1.1% (n = 290,000). AID 1861; in the data active means inhibition above about 16%, passing the limit was not always enough;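 further: cells stimulated with the agonist NPW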
Target sequence (P48145 whole entry, looked up): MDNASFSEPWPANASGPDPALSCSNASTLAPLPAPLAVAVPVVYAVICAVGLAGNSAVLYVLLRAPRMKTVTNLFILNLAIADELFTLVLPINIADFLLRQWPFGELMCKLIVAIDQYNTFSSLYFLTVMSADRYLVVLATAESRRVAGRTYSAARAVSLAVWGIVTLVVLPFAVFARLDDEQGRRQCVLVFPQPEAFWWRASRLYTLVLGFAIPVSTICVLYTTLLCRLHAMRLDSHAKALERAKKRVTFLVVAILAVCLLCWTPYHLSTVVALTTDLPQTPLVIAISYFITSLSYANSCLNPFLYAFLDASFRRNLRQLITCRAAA
TAAR1 antag = antagonists of human TAAR1; CHO RD-HGA16 TAAR1, Fluo-8 calcium fluorescence, antagonist; Q96RJ0; inhibition, % at 3 µM; actives 1.5% (n = 360,000);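 active means inhibition above a per-plate cutoff, the mean inhibition of test compounds on that plate plus 3 SD, cut at about 49% in these data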
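Assay system: CHO-derived RD-HGA16 cells stably expressing human TAAR1 plus Gα16. Timing: 140 s kinetic read after compound, 140 s after agonist. Technique: kinetic Fluo-8 calcium fluorescence measurement. Measure: % inhibition of agonist calcium response.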
nonsel antag count = nonselective antagonist in TAAR1 antagonist counter-screen. shares compounds with TAAR1 antag. counterscreen cell line, calcium fluorescence, antagonist mode. inhibition, % at 3 µM. actives 77% (n = 2,400); in the data active means inhibition above about 22%;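 further: CHO-Ga16 host cells stimulated with ATP at an EC80 level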
TAAR1 antag conf = confirmation of human TAAR1 antagonists | shares compounds with TAAR1 antag | TAAR1-expressing cells, fluorescence antagonist read-out | inhibition, % at 3 µM | actives 40% (n = 2,400) | AID 651785; in the data active means inhibition above about 49%;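 further: CHO-Ga16 host cells challenged with agonist PEA near its EC80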
Ga16 ag counter = nonselective Ga16 agonism, counter-screen; actives 18% (n = 2,400); activation, % at 3 µM; Ga16-expressing cells, calcium fluorescence, agonist counterscreen; AID 651953; shares compounds with TAAR1 antag; in the data active means activation above about 12%
TAAR1 ag counter = TAAR1 agonism, antagonist counter-screen | shares compounds with TAAR1 antag | hTAAR1 cell line, fluorescence activation, agonist mode | activation, % at 3 µM | actives 2% (n = 2,400); in the data active means activation above about 37%;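 further: CHO cells stably expressing TAAR1 with calcium dye readout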
Hits are given with their value; – = inactive; · = no result given. In the library only some 4% were active in any assay of this set; here they are far more common.

SMILES	DAGLB inhibitor	MPTP inh	TAAR1 ag	GPR7 antagonist	TAAR1 antag	nonsel antag count	TAAR1 antag conf	Ga16 ag counter	TAAR1 ag counter
CCc1nc2cccnc2n1-c1ccc(CC(=O)O)cc1	–	–	–	–	–	·	·	·	·
COc1cc(C(C)=O)ccc1OCC(=O)Nc1ccccc1N1CCCCC1	–	–	–	·	55	–	–	–	–
CC(=O)Nc1ccc(C(=O)OCC(=O)N(C)C2CCCCC2)cc1	–	–	–	–	–	·	·	·	·
CC1CCN(c2ccc(C(=O)Nc3ccc4c(c3)OCO4)cc2[N+](=O)[O-])CC1	–	–	–	–	51	29	51	–	–
Cc1cc(C=O)c(C)n1-c1sc2c(c1C(=O)O)CCCC2	–	–	–	–	–	·	·	·	·
NC(c1ccccc1)c1csc(Nc2ccc(C(=O)NCCO)cc2)n1 (centres undefined)	·	–	–	·	–	·	·	·	·
N#Cc1c(-c2ccc(Cl)cc2)c(-c2ccc(Cl)cc2)nn(CCOC(=O)CCC(=O)O)c1=O	–	–	–	·	–	·	·	·	·
CC(=O)C1=C(O)C(=O)N(c2cc(C(C)(C)C)on2)C1c1ccc(C(C)C)cc1 (centres undefined)	–	–	·	–	·	·	·	·	·
CC(=O)c1ccc(NC(=O)c2ccc3snnc3c2)cc1	–	–	–	–	–	·	·	·	·
Cn1nc(C(C)(C)C)c([N+](=O)[O-])c1C(=O)Nc1cccc2ccccc12	–	–	–	–	56	22	–	–	–
COc1cc2c(cc1OC)C(C)N(C(=O)C1=NN(c3cccc(C)c3)C(=O)CC1)CC2 (centres undefined)	–	–	–	–	–	·	·	·	·
Cc1cc2cc(CCNC(=O)C(=O)c3c[nH]c4ccccc34)c(=O)[nH]c2cc1C	–	–	–	–	65	30	–	–	–
COc1ccc(-c2cc(C(=O)NNC(=O)c3csc(N4CCOCC4)n3)c3ccccc3n2)cc1	–	–	–	·	60.8	30.1	–	–	–
CCc1nc(NCCO)c(C#N)c2c1CSC(C)(C)C2	–	–	–	–	59	31	51	–	–
CN(C1CCCCC1)S(=O)(=O)c1ccc(NC(=O)c2ccc(Br)o2)cc1	–	–	–	–	63	23	–	–	–
O=C1N[C@@H](c2ccccc2)COC(=O)[C@H](Cc2ccc(F)cc2)CC/C=C/C[C@H]1CC(=O)N(CCO)Cc1ccccc1	–	–	–	·	61	32	–	13	–
COC(=O)c1ccc(N)c2c(N)ccc(C(=O)OC)c12	·	·	–	·	–	·	·	·	·
COc1ccc(C2=NS(=O)(=O)N(C)C(C(=O)N(C)Cc3ccccc3)=C2)cc1OC	–	–	–	–	52	23	–	–	–
COc1ccc(Nc2nc(-c3ccccc3)nc3ccccc23)cc1S(=O)(=O)N1CCOCC1	–	–	–	–	72	35	57	13	–
Cc1cc2c(c(=O)o1)[C@@]1(C(=O)N(C)c3ccccc31)C1=C(CC3(CCCCC3)OC1=O)O2	·	·	–	·	–	·	·	·	·
Cc1ccccc1Cn1cc(NC(=O)c2cc(-c3cccs3)on2)cn1	–	–	–	–	62	33	62	22	–
COc1ccc(NC(=O)c2cccc(N3C(=O)C4C5C=CC(C6CC56)C4C3=O)c2)cc1 (centres undefined)	–	–	–	–	62.6	35.4	53.6	13.3	–
COc1ccc(S(=O)(=O)N(C)C[C@H]2Oc3ccc(NC(=O)Cc4cn(C)c5ccccc45)cc3C(=O)N([C@@H](C)CO)C[C@@H]2C)cc1	–	–	–	·	–	·	·	·	·
Cc1cccc(C(=O)NN2C(=O)C3C(c4ccccc4)C=CC(c4ccccc4)C3C2=O)c1 (centres undefined)	–	–	–	–	92	54	60	14	–

Screening data: PubChem, several laboratories
